# Reference: ChEMBL document CHEMBL1147062, “Therapeutic anticancer efficacy of a synthetic diazonamide analog in the absence of overt toxicity” (Proc Natl Acad Sci U S A, 2007)
# The source made the active and inactive calls. No cut-off for these calls is given here.
# Legend:
# [1] = test system: PC-3; assay: Antitumor activity against human PC3 cells xenografted into NCR nu/nu mouse at 7.5 mg/kg, iv dosed in qdX6 schedule relative to control; format: functional
# In short: (§1)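 Nude mice received 10^7 PC3 cells s.c. in the left flank and were randomized at ≈250 mm3 into groups of six to seven. Dosing was i.v. daily for 6 consecutive days, in 0.2 ml cremaphor:ethanol (1:1) diluted in 5% dextrose. Tumors were measured by calipers as (length × width2)/2, and weight was tracked alongside.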
# [2] = test system: Mus musculus; assay: Toxicity in NCR nu/nu mouse neutropenia model assessed as decrease in neutrophil count in bone marrow at 20 mg/kg, iv QD for 6 days relative to control; format: organism-based; set-up: dose 20 mg/kg, route intravenous; settings: in vivo, 144 h
# In short: (§2)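 Non-tumor-bearing NCR nu/nu mice, four to five per group, got 20 mg/kg i.v. qd × 6 in cremaphor:ethanol/5% dextrose, or vehicle. They were weighed and observed daily and killed on day 8. Tail-vein blood and femoral marrow were lysed of erythrocytes, stained for Gr1 and analyzed by flow cytometry. Neutrophil counts were %Gr1hi × white cells per ml or per femur. Groups were compared with control by one-way ANOVA and Dunnett's test.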
# [3] = test system: Mus musculus; assay: Toxicity in NCR nu/nu mouse assessed as loss of body weight at 20 mg/kg, iv for 6 days; format: organism-based; set-up: dose 20 mg/kg, route intravenous; settings: in vivo, 144 h
# In short: (§3)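 Nude mice carried 10^7 PC3 cells s.c. in the left flank and were randomized into groups of six to seven when tumors reached ≈250 mm3. Mice were dosed at 20, 7.5 or 2.5 mg/kg for 6 consecutive days. Body weight was tracked against starting weight, including 2 days after the last dose.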
# [4] = test system: HCT-116; assay: Antitumor activity against human HCT116 cells xenografted into NCR nu/nu mouse at 5 mg/kg, iv dosed in q2-3dX6 schedule relative to control; format: functional
# In short: (§4)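 NCR nu/nu mice given 7.5–10 × 10^6 tumor cells s.c. in the left flank. At ≈100–300 mm3 (5–10 days), mice were randomized into groups of 4–7. Compound was predissolved in 1:1 cremaphor:ethanol, then diluted into 5% dextrose. Dosed i.v. or i.p. in 0.2 ml on Monday, Wednesday and Friday for 2 weeks. Caliper measurements 2–3 times weekly; volume = (length × width2)/2.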
# [5] = Clearance in NCR nu/nu mouse plasma at 20 mg/kg, iv; format: ADME, organism-based; set-up: dose 20 mg/kg, route intravenous
# In short: (§5)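 Each NCR nu/nu mouse got one i.v. bolus of 20 mg/kg in 0.2 ml of 1:1 cremaphor:ethanol (10%) diluted in 5% dextrose. At set times mice were killed by CO2 overdose and bled by cardiac puncture into sodium citrate. Plasma was spun 10 min at 8,000 × g and frozen at −80°C. LC-MS used an internal standard and a spiked blank murine plasma standard curve. Parameters came from noncompartmental analysis.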
# [6] = test system: Mus musculus; assay: Toxicity in NCR nu/nu mouse assessed as loss of body weight at 2.5 mg/kg, iv for 6 days; format: organism-based; set-up: dose 2.5 mg/kg, route intravenous; settings: in vivo, 144 h; in short: as §3
# [7] = test system: Mus musculus; assay: Toxicity in human HCT116 cells xenografted NCR nu/nu mouse assessed as loss of body weight at 20 mg/kg, iv QD for 6 days; format: organism-based, HCT-116; set-up: dose 20 mg/kg, route intravenous; settings: in vivo, 144 h
# In short: (§6)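 NCR nu/nu mice received 10^7 HCT116 cells s.c. in the left flank 12 days before therapy. Dosing was i.v. qd × 6: 20 mg/kg in cremaphor:ethanol/5% dextrose, or 2 mg/kg vinblastine sulfate in 5% dextrose. Mice were weighed daily. On day 8, Gr1hi neutrophils in tail-vein blood and femoral marrow were counted by flow cytometry and compared with control by ANOVA and Dunnett's test.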
# [8] = test system: Mus musculus; assay: Toxicity in NCR nu/nu mouse neutropenia model assessed as loss of body weight at 20 mg/kg, iv QD for 6 days; format: organism-based; set-up: dose 20 mg/kg, route intravenous; settings: in vivo, 144 h; in short: as §2
# [9] = test system: HCT-116; assay: Antitumor activity against human HCT116 cells xenografted into NCR nu/nu mouse at 20 mg/kg, ip dosed in q2-3dX6 schedule relative to control; format: functional; settings: route intraperitoneal; in short: as §4
# [10] = test system: PC-3; assay: Antitumor activity against human PC3 cells xenografted into NCR nu/nu mouse at 2.5 mg/kg, iv dosed in qdX6 schedule relative to control; format: functional; in short: as §1
# [11] = test system: Mus musculus; assay: Toxicity in NCR nu/nu mouse neutropenia model assessed as decrease in neutrophil count in peripheral blood at 20 mg/kg, iv QD for 6 days relative to control; format: organism-based; set-up: dose 20 mg/kg, route intravenous; settings: in vivo, 144 h; in short: as §2
# [12] = AUC in NCR nu/nu mouse plasma at 20 mg/kg, iv; format: ADME, organism-based; set-up: dose 20 mg/kg, route intravenous; in short: as §5
# [13] = test system: Mus musculus; assay: Toxicity in human HCT116 cells xenografted NCR nu/nu mouse assessed as decrease in neutrophil count in bone marrow at 2 mg/kg, iv QD for 6 days relative to control; format: organism-based, HCT-116; set-up: dose 2 mg/kg, route intravenous; settings: in vivo, 144 h; in short: as §6
# [14] = test system: Mus musculus; assay: Volume of distribution in NCR nu/nu mouse plasma at 20 mg/kg, iv; format: ADME, organism-based; set-up: dose 20 mg/kg, route intravenous; settings: in vivo; in short: as §5
# [15] = test system: PC-3; assay: Antitumor activity against human PC3 cells xenografted into NCR nu/nu mouse at 20 mg/kg, iv dosed in qdX6 schedule relative to control; format: functional; in short: as §1
# [16] = test system: MDA-MB-435; assay: Antitumor activity against human MDA-MB-435 cells xenografted into NCR nu/nu mouse at 20 mg/kg, ip dosed in q3-4dX4 schedule relative to control; format: functional; settings: route intraperitoneal
# In short: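 NCR nu/nu mice bearing s.c. left-flank xenografts (7.5–10 × 10^6 cells) were randomized at ≈100–300 mm3 into groups of 4–7. Dosing was i.p. in 0.2 ml, with cremaphor:ethanol (1:1) stock diluted in 5% dextrose. Body weight and caliper tumor size were recorded 2–3 times per week; volume = (length × width2)/2.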
# [17] = test system: Mus musculus; assay: Toxicity in human HCT116 cells xenografted NCR nu/nu mouse assessed as decrease in neutrophil count in peripheral blood at 2 mg/kg, iv QD for 6 days relative to control; format: organism-based, HCT-116; set-up: dose 2 mg/kg, route intravenous; settings: in vivo, 144 h; in short: as §6
# [18] = test system: PC-3; assay: Antitumor activity against human PC3 cells xenografted into NCR nu/nu mouse at 20 mg/kg, iv dosed in q2-3dX6 schedule relative to control; format: functional; in short: as §4
# [19] = test system: HCT-116; assay: Antitumor activity against human HCT116 cells xenografted into NCR nu/nu mouse at 20 mg/kg, iv dosed in q2-3dX6 schedule relative to control; format: functional; in short: as §4
# [20] = test system: Mus musculus; assay: Toxicity in human HCT116 cells xenografted NCR nu/nu mouse assessed as loss of body weight iv QD for 6 days; settings: in vivo, 144 h
# [21] = test system: HCT-116; assay: Antitumor activity against human HCT116 cells xenografted into NCR nu/nu mouse at 5 mg/kg, ip dosed in q2-3dX6 schedule relative to control; format: functional; settings: route intraperitoneal; in short: as §4
# [22] = Terminal half life in NCR nu/nu mouse plasma at 20 mg/kg, iv; format: ADME, organism-based; set-up: dose 20 mg/kg, route intravenous; in short: as §5
# [23] = test system: PC-3; assay: Induction of histone H3 phosphorylation in human PC3 cells xenografted into NCR nu/nu mouse at 20 mg/kg, iv; format: functional, organism-based; set-up: dose 20 mg/kg
# In short: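 nu/nu mice carried 10^7 PC3 cells s.c. in the left flank. On day 8 they got one i.v. dose of 20 mg/kg or vehicle, two mice per group. Tumors were taken 12 h later, snap-frozen and homogenized in RIPA buffer with phosphatase and protease inhibitors. 100 µg protein was Western blotted for phospho-histone H3, with actin as control.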
# [24] = Drug level in NCR nu/nu mouse plasma at 20 mg/kg, iv after 24 hrs; format: ADME, organism-based; set-up: dose 20 mg/kg, route intravenous; in short: as §5
# [25] = test system: Mus musculus; assay: Toxicity in NCR nu/nu mouse neutropenia model assessed as severe flaking of skin at 20 mg/kg, iv QD for 6 days; format: organism-based; set-up: dose 20 mg/kg, route intravenous; settings: in vivo, 144 h; in short: as §2
# [26] = test system: Mus musculus; assay: Toxicity in human HCT116 cells xenografted NCR nu/nu mouse assessed as decrease in neutrophil count in bone marrow at 20 mg/kg, iv QD for 6 days relative to control; format: organism-based, HCT-116; set-up: dose 20 mg/kg, route intravenous; settings: in vivo, 144 h; in short: as §6
# [27] = test system: Mus musculus; assay: Toxicity in NCR nu/nu mouse assessed as loss of body weight at 7.5 mg/kg, iv for 6 days; format: organism-based; set-up: dose 7.5 mg/kg, route intravenous; settings: in vivo, 144 h; in short: as §3
# [28] = test system: Mus musculus; assay: Toxicity in human HCT116 cells xenografted NCR nu/nu mouse assessed as decrease in neutrophil count in peripheral blood at 20 mg/kg, iv QD for 6 days relative to control; format: organism-based, HCT-116; set-up: dose 20 mg/kg, route intravenous; settings: in vivo, 144 h; in short: as §6
# [29] = test system: HCT-116; assay: Antitumor activity against human HCT116 cells xenografted into NCR nu/nu mouse at 0.45 mg/kg, ip dosed in q2-3dX6 schedule relative to control; format: functional; settings: route intraperitoneal
# [30] = test system: MDA-MB-435; assay: Antitumor activity against human MDA-MB-435 cells xenografted into NCR nu/nu mouse at 0.7 mg/kg, ip dosed in q3-4dX4 schedule relative to control; format: functional; settings: route intraperitoneal
SMILES,LCK [1],T/C [1],Activity [2],Activity [3],Activity [7],Activity [8],T/C [10],Activity [11],Activity [13],LCK [15],T/C [15],Activity [17],LCK [18],T/C [18],LCK [19],T/C [19],Activity [20],Activity [25],Activity [26],Activity [28],other results
"CC(C)[C@H](O)C(=O)N[C@@H]1C(=O)N[C@@H](C(C)C)c2nc3c(o2)C24c5ccc(cc5N[C@H]2Oc2ccc1cc24)-c1cccc2[nH]cc(c12)-c1cnc-3o1 (single isomer, unassigned)",1.6,3.9%,Non-toxic,<= 5%,Non-toxic,Non-toxic,31.4%,Non-toxic,Non-toxic,2.4,2.1%,Non-toxic,3.4,0.3%,1.8,0.2%,Non-toxic,Non-toxic,Non-toxic,Non-toxic,LCK [4]: 0.5; T/C [4]: 26.5%; clearance [5]: 0.146 mL/min; Activity [6]: <= 5%; LCK [9]: 1; T/C [9]: 9.3%; AUC [12]: 50200 ng·h/mL; Vd [14]: 62.7 mL; LCK [16]: 1; T/C [16]: 3.1%; LCK [21]: 0.4; T/C [21]: 41.9%; half-life [22]: 4.96 h; Activity [23]: Active; concentration at 24 h [24]: 15 ng/mL; Activity [27]: <= 5%
CC(=O)O[C@H]1C(=O)[C@@]2(C)[C@H]([C@H](OC(=O)c3ccccc3)[C@]3(O)C[C@H](OC(=O)[C@H](O)[C@@H](NC(=O)c4ccccc4)c4ccccc4)C(C)=C1C3(C)C)[C@]1(OC(C)=O)CO[C@@H]1C[C@@H]2O [PACLITAXEL],1.5,6.1%,Toxic,> 20%,Toxic,20%,49.2%,Toxic,Toxic,3.8,0.6%,Toxic,3.4,0%,2.7,0.2%,Toxic,Toxic,Toxic,Toxic,LCK [10]: 0.3; Activity [27]: 13%
CC[C@]1(O)C[C@@H]2CN(CCc3c([nH]c4ccccc34)[C@@](C(=O)OC)(c3cc4c(cc3OC)N(C)[C@H]3[C@@](O)(C(=O)OC)[C@H](OC(C)=O)[C@]5(CC)C=CCN6CC[C@]43[C@@H]65)C2)C1.O=S(=O)(O)O [VINBLASTINE SULFATE],–,–,–,–,Toxic,–,–,–,Toxic,–,–,Toxic,–,–,–,–,Toxic,–,Toxic,Toxic,LCK [29]: 0.2; T/C [29]: 56%; LCK [30]: 0.2; T/C [30]: 41.1%
